In assay [1] the target is Glutamate receptor 1 (Rattus norvegicus) (UniProt P19490). Kind of assay: Activity at rat recombinant GluA1 receptor expressed in Xenopus oocytes assessed as effect on glutamate-induced response by two-electrode voltage clamp technique. To be noted: Oocyte. The class given is cell-based. Summed up:
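Oocytes injected with 1–5 ng cRNA, kept in Barth's solution at 15°C for 2–5 days. Clamped at -40 mV in 90 NaCl, 1.0 KCl, 0.5 BaCl₂, 0.005 EDTA, 10 HEPES (mM), pH 7.4, 23°C. Receptors activated by 100 µM glutamate with compound co-applied. GluK2 oocytes pretreated with 10 µM concanavalin A for 10 min. DMSO 0.05–0.5% final.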

The target in assay [2] is Ionotropic glutamate receptor NMDA 1/2D (Rattus norvegicus, UniProt P35439+Q62645). Kind of assay: Activity at rat recombinant GluN1/GluN2D receptor assessed as potentiation of glycine/glutamate-induced activation by two-electrode voltage clamp technique. The class given is protein-complex assay.
Sequence of Ionotropic glutamate receptor NMDA 1/2D (Q62645 whole entry, other chains not shown): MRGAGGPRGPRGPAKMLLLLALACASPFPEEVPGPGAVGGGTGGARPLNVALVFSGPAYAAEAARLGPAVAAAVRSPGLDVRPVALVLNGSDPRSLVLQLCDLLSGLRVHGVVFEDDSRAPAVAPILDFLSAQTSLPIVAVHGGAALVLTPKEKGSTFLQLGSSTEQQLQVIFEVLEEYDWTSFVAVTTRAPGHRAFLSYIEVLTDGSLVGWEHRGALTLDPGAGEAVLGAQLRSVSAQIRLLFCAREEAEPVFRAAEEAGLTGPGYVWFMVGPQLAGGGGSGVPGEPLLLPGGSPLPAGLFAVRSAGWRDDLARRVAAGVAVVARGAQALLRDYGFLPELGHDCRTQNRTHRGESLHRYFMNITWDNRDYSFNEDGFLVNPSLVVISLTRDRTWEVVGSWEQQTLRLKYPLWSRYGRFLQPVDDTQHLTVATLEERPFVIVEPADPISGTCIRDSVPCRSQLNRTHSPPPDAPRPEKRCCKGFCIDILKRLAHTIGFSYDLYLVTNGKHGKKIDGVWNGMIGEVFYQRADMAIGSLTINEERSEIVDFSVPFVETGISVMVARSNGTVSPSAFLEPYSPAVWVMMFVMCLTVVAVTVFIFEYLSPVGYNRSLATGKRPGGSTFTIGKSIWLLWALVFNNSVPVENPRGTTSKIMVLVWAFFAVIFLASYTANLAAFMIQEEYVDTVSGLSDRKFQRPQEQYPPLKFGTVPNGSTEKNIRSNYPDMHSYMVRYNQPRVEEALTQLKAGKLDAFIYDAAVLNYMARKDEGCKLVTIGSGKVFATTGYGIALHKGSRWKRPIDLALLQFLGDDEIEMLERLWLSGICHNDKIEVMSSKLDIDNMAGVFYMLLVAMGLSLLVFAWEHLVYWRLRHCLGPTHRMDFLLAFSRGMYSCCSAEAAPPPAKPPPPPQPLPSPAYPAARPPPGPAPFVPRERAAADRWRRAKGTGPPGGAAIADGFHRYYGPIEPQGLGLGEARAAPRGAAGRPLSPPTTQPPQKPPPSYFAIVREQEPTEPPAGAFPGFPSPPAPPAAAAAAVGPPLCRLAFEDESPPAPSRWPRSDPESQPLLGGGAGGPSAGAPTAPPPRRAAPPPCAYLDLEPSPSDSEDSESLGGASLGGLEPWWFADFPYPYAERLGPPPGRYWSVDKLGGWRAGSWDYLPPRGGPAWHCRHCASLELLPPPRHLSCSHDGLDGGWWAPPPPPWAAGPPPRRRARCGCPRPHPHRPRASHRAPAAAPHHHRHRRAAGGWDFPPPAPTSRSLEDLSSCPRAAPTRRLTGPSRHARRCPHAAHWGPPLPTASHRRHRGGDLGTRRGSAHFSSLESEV
The target in assay [3] is Glutamate NMDA receptor; Grin1/Grin2c (Rattus norvegicus, UniProt P35439+Q00961). Kind of assay: Activity at rat recombinant GluN1/GluN2C receptor assessed as potentiation of glycine/glutamate-induced activation by two-electrode voltage clamp technique. In kind it is protein-complex assay.
Sequence of Glutamate NMDA receptor; Grin1/Grin2c (Q00961 whole entry, other chains not shown): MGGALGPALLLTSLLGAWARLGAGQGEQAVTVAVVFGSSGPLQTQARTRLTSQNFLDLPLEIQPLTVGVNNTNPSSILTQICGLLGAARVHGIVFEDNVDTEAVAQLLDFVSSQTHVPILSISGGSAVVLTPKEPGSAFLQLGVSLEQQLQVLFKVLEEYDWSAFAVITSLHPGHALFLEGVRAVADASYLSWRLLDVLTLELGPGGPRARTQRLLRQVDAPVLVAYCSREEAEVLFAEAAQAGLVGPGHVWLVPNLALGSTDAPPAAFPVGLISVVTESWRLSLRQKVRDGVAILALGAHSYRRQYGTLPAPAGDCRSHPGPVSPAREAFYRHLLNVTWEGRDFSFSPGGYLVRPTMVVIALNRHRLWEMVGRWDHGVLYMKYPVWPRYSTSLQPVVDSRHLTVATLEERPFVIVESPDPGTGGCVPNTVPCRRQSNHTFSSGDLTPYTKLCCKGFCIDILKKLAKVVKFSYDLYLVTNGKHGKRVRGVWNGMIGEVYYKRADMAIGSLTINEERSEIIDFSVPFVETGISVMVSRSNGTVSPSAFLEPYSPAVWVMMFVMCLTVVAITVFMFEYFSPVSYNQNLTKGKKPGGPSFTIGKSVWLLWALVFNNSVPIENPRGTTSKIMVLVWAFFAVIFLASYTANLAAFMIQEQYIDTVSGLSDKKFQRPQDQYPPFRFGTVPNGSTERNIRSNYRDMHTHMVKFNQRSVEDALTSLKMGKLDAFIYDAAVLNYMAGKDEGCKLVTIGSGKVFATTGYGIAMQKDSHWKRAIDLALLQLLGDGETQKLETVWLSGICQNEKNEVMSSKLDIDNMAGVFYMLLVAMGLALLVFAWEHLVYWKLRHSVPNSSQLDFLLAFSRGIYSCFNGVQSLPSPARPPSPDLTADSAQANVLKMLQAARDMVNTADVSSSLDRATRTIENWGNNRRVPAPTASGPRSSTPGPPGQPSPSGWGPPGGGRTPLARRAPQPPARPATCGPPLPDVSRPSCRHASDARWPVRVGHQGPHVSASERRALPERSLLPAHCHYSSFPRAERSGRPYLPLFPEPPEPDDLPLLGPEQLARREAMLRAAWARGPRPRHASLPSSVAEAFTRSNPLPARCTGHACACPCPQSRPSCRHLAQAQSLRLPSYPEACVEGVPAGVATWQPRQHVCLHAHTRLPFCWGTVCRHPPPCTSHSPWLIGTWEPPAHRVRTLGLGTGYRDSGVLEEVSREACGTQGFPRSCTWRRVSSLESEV

The source made the active and inactive calls. No cut-off for these calls is given here.

Sequence of Glutamate receptor 1 (Rattus norvegicus) (P19490 whole entry): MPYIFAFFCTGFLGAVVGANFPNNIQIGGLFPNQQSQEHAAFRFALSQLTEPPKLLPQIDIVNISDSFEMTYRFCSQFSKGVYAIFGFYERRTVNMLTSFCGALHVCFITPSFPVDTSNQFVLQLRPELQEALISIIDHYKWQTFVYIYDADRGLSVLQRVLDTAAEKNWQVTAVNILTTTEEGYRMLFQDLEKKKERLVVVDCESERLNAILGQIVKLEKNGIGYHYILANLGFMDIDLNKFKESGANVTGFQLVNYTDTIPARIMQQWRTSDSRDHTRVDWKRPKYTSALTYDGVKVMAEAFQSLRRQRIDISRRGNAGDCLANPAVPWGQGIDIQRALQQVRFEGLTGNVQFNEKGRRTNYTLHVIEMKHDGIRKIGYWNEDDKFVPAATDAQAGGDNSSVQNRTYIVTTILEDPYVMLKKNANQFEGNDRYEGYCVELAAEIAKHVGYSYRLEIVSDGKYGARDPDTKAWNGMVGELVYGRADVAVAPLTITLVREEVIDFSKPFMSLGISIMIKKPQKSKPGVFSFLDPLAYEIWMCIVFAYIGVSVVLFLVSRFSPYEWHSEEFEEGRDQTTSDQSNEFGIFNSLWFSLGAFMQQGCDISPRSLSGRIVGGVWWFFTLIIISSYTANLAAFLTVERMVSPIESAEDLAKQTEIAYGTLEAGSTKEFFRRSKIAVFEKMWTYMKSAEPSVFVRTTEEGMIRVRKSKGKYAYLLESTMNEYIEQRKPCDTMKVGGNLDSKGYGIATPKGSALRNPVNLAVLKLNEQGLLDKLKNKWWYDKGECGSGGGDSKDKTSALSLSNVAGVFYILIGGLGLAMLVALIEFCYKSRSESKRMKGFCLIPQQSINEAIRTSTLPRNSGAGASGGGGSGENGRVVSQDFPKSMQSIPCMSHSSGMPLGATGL

For `COc1ccc(OCC2c3cc(OC)c(OC)cc3CCN2C(=O)CN2CCOCC2)cc1` (racemic), the result in assay [1] was inactive.
For `COc1ccc(OCC2c3cc(OC)c(OC)cc3CCN2C(=O)c2cccc(I)c2)cc1` (racemic), the concentration giving a half-maximal response (EC50) is 4.9 µM in assay [2] and 4 µM in assay [3].
For the compound `COc1ccc(/C=C/C2c3ccc(OC)cc3CCN2C(=O)c2cccc(Br)c2)cc1` (racemic), the result in assay [1] was inactive. Also, the concentration for a half-maximal effect (EC50) in assay [2] is 1.7 µM; in assay [3] it was 1.5 µM.
In the case of `COc1ccc(OCC2c3cc(OC)c(OC)cc3CCN2C(=O)c2cccc(C(Cl)Cl)c2)cc1` (racemic), the concentration giving a half-maximal response (EC50) in assay [2] is 5.4 µM; in assay [3], 3.7 µM.
For `COc1cc2c(cc1OC)C(COc1ccc(SC)cc1)N(C(=O)c1cccc(Cl)c1)CC2` (racemic) the same measures were 5.3 µM and 5.1 µM.
`COc1ccc(OCC2c3cc(OC)c(OC)cc3CCN2C(=O)c2cccs2)cc1` (racemic): the EC50 in assay [3] came to 9 µM.
Regarding `COc1ccc(/C=C/C2c3cc(OC)c(OC)cc3CCN2C(=O)c2cccc(Br)c2)cc1` (racemic), in assay [1], the result was inactive. Moreover, the concentration for a half-maximal effect (EC50) in assay [2] and in assay [3] was 2.8 µM in each case.
Turning to `COc1ccc(OCC2c3cc(OC)c(OC)cc3CCN2C(=O)c2cc(Cl)cc(Cl)c2)cc1` (racemic), the result in assay [1] was inactive. The concentration for a half-maximal effect (EC50) in assay [2] was determined as 1.9 µM; in assay [3] it was 4.8 µM.
Consider `COc1ccc(OCC2c3cc4c(cc3CCN2C(=O)c2cccc(Br)c2)OCO4)cc1` (racemic), for which the concentration giving a half-maximal response (EC50) in assay [2] came to 3.4 µM; in assay [3], 3.2 µM.
As for `COc1ccc(CCC2c3cc(OC)c(OC)cc3CCN2C(=O)c2cccc(Br)c2)cc1` (racemic), the result in assay [1] was inactive. The half-maximal effective concentration (EC50) in assay [2] came to 15 µM; in assay [3] it was 11 µM.
Regarding `COc1ccc(OCC2c3ccc(C)cc3CCN2C(=O)c2cccc(Br)c2)cc1` (racemic), the EC50 in assay [2] turned out to be 3.6 µM; in assay [3] it was 3.2 µM.
As for `COc1cc2c(cc1OC)C(COc1ccc(N(C)C)cc1)N(C(=O)c1cccc(Cl)c1)CC2` (racemic), the EC50 in assay [3] worked out at 35 µM.
For `COc1ccc(OCC2c3cc(OC)c(OC)cc3CCN2C(=O)c2ccc(Cl)c(Cl)c2)cc1` (racemic), the EC50 in assay [2] was determined as 24 µM; in assay [3] it was 21 µM.
Regarding `COc1ccc(OCC2c3cc(OC)c(OC)cc3CCN2C(=O)c2ccc(Cl)cc2)cc1` (racemic), the half-maximal effective concentration (EC50) in assay [3] was 4.1 µM.
Turning to `COc1cc2c(cc1OC)CN(C(=O)c1ccccc1)CC2`, the outcome in assay [1] was inactive.
For the compound `COc1ccc(OCC2c3ccc(OC)cc3CCN2C(=O)c2cccc(Br)c2)cc1` (racemic), the outcome in assay [1] was inactive. The values for the EC50 in assay [2] and in assay [3] were 2.9 µM and 2 µM, respectively.
With `COc1ccc(OCC2c3ccc(OCc4ccccc4)cc3CCN2C(=O)c2ccccc2)cc1` (racemic), the concentration giving a half-maximal response (EC50) in assay [2] turned out to be 2.3 µM; in assay [3] it was 0.7 µM.
On to `COc1ccc(OCC2c3ccc(OC)cc3CCN2C(=O)c2cccc(Cl)c2)cc1` (racemic), for which the result in assay [1] was inactive.
Turning to `COc1ccc(OCC2c3c(cc(OC)cc3OC)CCN2C(=O)c2cccc(Br)c2)cc1` (racemic), the EC50 is 7.8 µM in assay [2] and 9 µM in assay [3].
For `COc1ccc(OCC2c3c(cc(OC)cc3OC)CCN2C(=O)c2ccccc2)cc1` (racemic) the same measures were 14 µM and 10 µM.
In the case of `COc1ccc(OCC2c3cc(OC)c(OC)cc3CCN2C(=O)c2cccc(C)c2)cc1` (racemic), the EC50 turned out to be 5.5 µM in assay [2] and 6.2 µM in assay [3].
For `COc1ccc(OCC2c3cc(C)c(C)cc3CCN2C(=O)c2cccc(Cl)c2)cc1` (racemic) the same measures were 1.5 µM and 1.4 µM.
For the compound `COc1ccc(OCC2c3c(cc(OC)cc3OC)CCN2C(=O)c2cccc(Cl)c2)cc1` (racemic), in assay [2], the concentration giving a half-maximal response (EC50) came out at 9.2 µM.
For the compound `COc1ccc(/C=C/C2c3cc(OC)c(OC)cc3CCN2C(=O)c2cccc(Cl)c2)cc1` (racemic), the EC50 in assay [2] came to 1.3 µM; in assay [3], 1.1 µM.
Take `COc1ccc(CCC2c3cc(OC)c(OC)cc3CCN2C(=O)c2cccc(Cl)c2)cc1` (racemic): the result in assay [1] was inactive.
On to `COc1ccc(OCC2c3ccc(OC)cc3CCN2C(=O)c2cccc(C(C)=O)c2)cc1` (racemic), for which the concentration giving a half-maximal response (EC50) in assay [2] was found to be 32 µM; in assay [3], 21 µM.
As for `COc1ccc(OCC2c3cc4c(cc3CCN2C(=O)c2cccc(Cl)c2)OCO4)cc1` (racemic), in assay [1], the result was inactive. Moreover, the EC50 in assay [2] came out at 7.4 µM; in assay [3], 16 µM.
With `COc1ccc(OCC2c3ccc(OCc4ccccc4)cc3CCN2C(=O)c2cccc(Cl)c2)cc1` (racemic), the EC50 in assay [2] and in assay [3] was 0.4 µM each time.
Consider `COc1ccc(OCC2c3cc(OC)c(OC)cc3CCN2C(=O)c2cccc(Cl)c2Cl)cc1` (racemic), for which the concentration for a half-maximal effect (EC50) in assay [3] came to 1.4 µM.
In the case of `COc1ccc(/C=C/C2c3ccc(OC)cc3CCN2C(=O)c2cccc(Cl)c2)cc1` (racemic), the outcome in assay [1] was inactive. Further, the concentration giving a half-maximal response (EC50) in assay [2] and in assay [3] was 1 µM each time.
Consider `COc1ccc(/C=C/C2c3cc(OC)c(OC)cc3CCN2C(=O)c2ccccc2)cc1` (racemic), for which, in assay [1], the result was inactive. Besides, the EC50 in assay [2] and in assay [3] was 35 µM each time.
Take `COc1ccc(OCC2c3ccc(C)cc3CCN2C(=O)c2ccccc2)cc1` (racemic): the EC50 in assay [3] turned out to be 24 µM.
Still for that read-out and setting: for `COc1cc2c(cc1OC)C(COc1ccc(N(C)C)cc1)N(C(=O)c1cccc(Br)c1)CC2` (racemic) the value was 12 µM.
For `COc1ccc(OCC2c3cc(OC)c(OC)cc3CCN2C(=O)c2cccc(-c3ccccc3)c2)cc1` (racemic), the half-maximal effective concentration (EC50) stood at 3.6 µM in assay [2] and 2.9 µM in assay [3].
For `COc1ccc(OCC2c3cc(OC)c(OC)cc3CCN2C(=O)c2ccc(F)c(Cl)c2)cc1` (racemic) the same measures were 5.3 µM and 5.3 µM.
Regarding `CCc1ccc(OCC2c3cc(OC)c(OC)cc3CCN2C(=O)c2ccccc2)cc1` (racemic), in assay [3], the EC50 was determined as 23 µM.
Consider `COc1ccc(OCC2c3ccc(OC)cc3CCN2C(=O)c2ccccc2)cc1` (racemic), for which the EC50 in assay [2] came to 5.7 µM; in assay [3], 7.5 µM.
Turning to `COc1ccc(OCC2c3cc(OC)c(OC)cc3CCN2C(=O)c2cccc(C#N)c2)cc1` (racemic), in assay [1], the outcome was inactive. Moreover, the half-maximal effective concentration (EC50) worked out at 7.7 µM in assay [2] and 29 µM in assay [3].
For the compound `COc1ccc(OCC2c3cc(C)c(C)cc3CCN2C(=O)c2cccc(Br)c2)cc1` (racemic), the concentration giving a half-maximal response (EC50) amounted to 1.1 µM in assay [2] and 0.9 µM in assay [3].
For `COc1ccc(OCC2c3cc(OC)c(OC)cc3CCN2C(=S)Nc2cccc(C)c2)cc1` (racemic), in that order: 4.9 µM and 5.2 µM.
For `COc1ccc(OCC2c3ccc(C)cc3CCN2C(=O)c2cccc(Cl)c2)cc1` (racemic), in that order: 4.7 µM and 5 µM.

Source of the values: ChEMBL document CHEMBL2396604, “Synthesis and structure activity relationship of tetrahydroisoquinoline-based potentiators of GluN2C and GluN2D containing N-methyl-D-aspartate receptors” (J Med Chem, 2013).
